Source: PubChem BioAssay
MrgX1 antag: antagonists of human MrgX1 receptor, primary screen, HEK293 cells, Fluo-4 calcium flux | BAM8-22 antagonism; active compounds read low | B-score at 10 µM | 1.3% of 310,000 active;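 active means calcium-response B-score plate-corrected more than 3 library SD below zero, starting fluorescence within 5 deviations, no agonist response on first addition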;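 further: peak minus trough fluorescence over baseline after final BAM8-22 challenge near maximal dose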
Target sequence (Q96LB2 whole entry, looked up): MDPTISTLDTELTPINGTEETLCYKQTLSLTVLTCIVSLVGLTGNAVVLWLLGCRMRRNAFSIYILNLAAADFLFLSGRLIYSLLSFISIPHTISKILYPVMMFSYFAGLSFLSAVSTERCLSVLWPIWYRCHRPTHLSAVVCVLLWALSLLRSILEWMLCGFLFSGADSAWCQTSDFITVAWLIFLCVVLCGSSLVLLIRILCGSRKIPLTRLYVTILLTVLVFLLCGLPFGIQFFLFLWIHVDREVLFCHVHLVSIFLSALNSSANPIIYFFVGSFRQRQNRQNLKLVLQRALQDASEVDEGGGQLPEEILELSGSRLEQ
MrgX1 ag: agonists of human MrgX1 receptor, primary screen, HEK293 cells, Fluo-4 calcium flux; B-score at 10 µM; Fluo-4 calcium fluorescence, agonist mode; active compounds read high; Mas-related G-protein coupled receptor member X1 (Homo sapiens), Q96LB2; 0.44% of 310,000 active;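 active means calcium response B-score plate-corrected fluorescence ratio at least 3 library SD, with starting fluorescence B-score inside 5 SD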
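Test system: HEK293 cells stably expressing human MrgX1 receptor; amount: 15,000 cells per well; doses: compound delivered in addition one of three; times: overnight plating before 1 h dye loading; detection: Fluo-4 NW calcium-flux fluorescence, kinetic read; read-out basis: B-scored fluorescence response ratio; controls: positive and negative controls per plate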
RGS4 act: RGS4 potentiators or activators, primary screen, cell-based, HEK293 M3R inducible RGS4, calcium flux | carbachol calcium flux Fluo4; active compounds read low | B-score at 10 µM | 0.92% of 310,000 active | AID 463111, 2010;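 active means B-score of the integrated calcium signal more than 4 SD below the library mean, with starting fluorescence not abnormally high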;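 further: negative B-score means reduced calcium response which marks RGS4 activation or potentiation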
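Test system: HEK293 cells with stable M3R and inducible RGS4; also added: carbachol at ECmax as muscarinic agonist stimulus; schedule: dye loading 30 min 37 °C, buffer rest 30 min RT; technique: kinetic calcium fluorescence imaging with Fluo4-AM dye, 2 µM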
RGS4 inh: RGS4 inhibitors, primary screen, cell-based, HEK293 M3R inducible RGS4, calcium flux; B-score at 10 µM; Fluo-4 calcium flux; active compounds read high; triggered by carbachol at its EC20; Regulator of G-protein signaling 4 (Homo sapiens), P49798; 0.45% of 310,000 active;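 active means B-score, a plate-corrected calcium signal, over three deviations above library mean, with baseline fluorescence within five deviations of library mean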;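 further: RGS4 expression induced by doxycycline in cells with stable M3 receptor; B-score is computed from the integrated fluorescence ratio over baseline after carbachol; higher B-score means a larger calcium signal and so more RGS4 inhibition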
Target sequence (P49798 whole entry, looked up): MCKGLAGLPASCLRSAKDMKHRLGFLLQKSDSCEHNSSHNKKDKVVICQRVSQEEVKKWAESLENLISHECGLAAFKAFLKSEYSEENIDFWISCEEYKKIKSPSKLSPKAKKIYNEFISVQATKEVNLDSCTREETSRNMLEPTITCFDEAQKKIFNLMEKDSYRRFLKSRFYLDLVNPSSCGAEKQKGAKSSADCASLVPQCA
MrgX1 PAM: positive allosteric modulators of MrgX1, primary screen, HEK293 cells, Fluo-4 calcium flux; Mas-related G-protein coupled receptor member X1 (Homo sapiens), Q96LB2; FDSS; active compounds read high; 0.63% of 310,000 active; AID 588675, 2011; B-score at 10 µM;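 active means plate-corrected calcium response at least 3 library SD above typical, normal starting fluorescence, not activating the receptor alone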;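 further: compound read alongside a low EC10 to EC30 dose of BAM8-22 agonist; peak minus trough fluorescence over baseline measured at the second addition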
Numbers without * were called inactive; i = inactive; . = not tested or not shown; ! = a repeat was not active. In the library only some 3.5% were active in any assay of this set; here they are far more common.

SMILES	MrgX1 antag	MrgX1 ag	RGS4 act	RGS4 inh	MrgX1 PAM
O=C(N/N=C/c1cn(-c2ccccc2)nc1-c1cccs1)c1ccccc1F	i	i	-7.36*	i	i
O=C(O)c1ccc(-c2nc(-c3ccc(Cl)cc3Cl)cs2)cc1	i	i	i	i	i
CCc1ccc(NC(=O)c2ccccc2Br)cc1	i	i	i	i	i
COc1cc(C(=O)NCC(=O)N/N=C/c2ccc(-c3cccc([N+](=O)[O-])c3)o2)cc(OC)c1OC	i	i	i	i	i
CCN(CC)c1ccc(/C=N/N2CCOCC2)c(O)c1	i	i	i	i	i
CCOc1ccc(N)c(SSc2cc(OCC)ccc2N)c1	i	28.8*	i	i	i
CCCCOc1ccc(Br)cc1/C(C)=N/NC1=NCCN1	i	i	-8.11*	i	i
COCCCNC(=O)c1cc(-c2cccnc2)nc2ccc(S(=O)(=O)N3CCCCCC3)cc12	i	i	i	i	i
C/C=C/c1ccc(OCC(=O)N(CCOC)c2c(N)n(CCCC)c(=O)[nH]c2=O)c(OC)c1	i	i	i	i	i
O=C(O)Cc1ccc(NC(=O)C2CC=CCC2C(=O)O)cc1 (configuration not stated)	-8.31*	i	i	i	i
COc1ccc(-c2csc(=Nc3ccccc3)n2CCO)cc1	i	i	i	i	14.7*
CCN1C(=O)/C(=C/C=C2/CCCN2C)OC1=S	i	27.2*	i	i	i
COc1ccc(O[C@H]2C=C[C@@H](c3ccccc3)O[C@@H]2CO/N=C(\C)CCC(=O)OC[C@H]2O[C@H](c3ccccc3)C=C[C@@H]2Oc2ccc(OC)cc2)cc1	-7.15*	i	i	i	i
O=C(Nc1ccc(Cl)cc1)Nc1ccc2c(c1)N1CCN=C1S2	-5.25*	i	i	i	i
CCN(CC)CCOC(=O)c1ccc(NC(=O)/C=C/c2cccs2)cc1	i	i	-7.08*	i	i
Cc1ccc(C(C(=O)NC2CCCC2)N(Cc2ccccc2)C(=O)c2csnn2)o1 (configuration not stated)	i	i	i	i	i
CS(=O)(=O)Nc1ccccc1C(=O)Nc1ccccc1Cl	i	i	i	i	i
Cc1cc(OC(=O)c2ccccc2Br)cc(=O)n1C	i	i	i	i	10.5*
CCCNC(=O)N1CCCC(C(=O)c2cccc(Cl)c2)C1 (configuration not stated)	i	i	i	i	i
CCOc1c(Br)cc(CNc2ccc3c(c2)OCCO3)cc1OC	i	i	i	i	i
CCCc1ccc(OCc2ccc(C(=O)O)o2)c(OC)c1	i	i	i	i	i
Nn1c(SCc2cccc3ccccc23)nnc1-c1ccco1	i	i	i	i	i
NNC(=O)c1oc2nc(-c3cccs3)cc(-c3ccco3)c2c1N	i	i	-9.68*	i	i
C#CCOc1c(Br)cc(/C=N/O)cc1OCC	i	i	i	i	7.91*
CC1=C(C#N)c2nc(N)c(C#N)c(C)c2/C1=C\c1ccc(OCC(=O)O)c(Cl)c1	-5.37*	i	i	i	i
SMILES	MrgX1 antag	MrgX1 ag	RGS4 act	RGS4 inh	MrgX1 PAM
O=C(NCc1ccc2c(c1)CCO2)Nc1cccc(C(F)(F)F)c1	i	i	i	i	i
Cc1ccc(S(=O)(=O)c2nnn3c2nc(NC2CCN(Cc4ccccc4)CC2)c2ccccc23)cc1C	-11*	i	i	i	8.27*
CC(C)(C)c1ccc(OCC(=O)NNC(=S)NC(=O)c2ccco2)c(Br)c1	i	i	-10.4*	i	i
CN1CCN(CCCNC(=O)c2ccc(/C=C3\Sc4ccccc4N(Cc4ccccc4F)C3=O)cc2)CC1	.	.	i	i	.
CCCOc1ccc(C(C(=O)OCCN(CC)CC)c2ccccc2)cc1 (configuration not stated)	-4.57*	i	-7.39*	i	i
Cn1/c(=N\NC(=O)c2ccccc2Cl)sc2ccccc21	i	31.4*	i	i	i
CCCC(=O)Nc1ccc(-c2csc(N/N=C\c3ccncc3)n2)cc1	-5.36*	i	-7.16*	i	i
COc1ccc(CNC(=O)CN(C)S(=O)(=O)c2ccc(Cl)cc2)cc1	i	i	i	i	i
COc1cccc(CNS(=O)(=O)c2ccc3c(c2)C(C)(C)C(=O)N3C)c1	i	i	i	i	i
CCn1c(C)c(C(C)=O)c(N2CCN(C(c3ccccc3)c3ccccc3)CC2)nc1=S	i	i	-7.38*	i	i
CCN(CC)CCOc1ccc2c(c1)C(=NO)c1cc(OCCN(CC)CC)ccc1-2	i	i	i	i	i
CN1C(=O)/C(=C/c2ccccc2OCc2ccc(F)cc2)N(C)C1=S	-5.23*	i	-9.61*	i	i
OC(COc1ccccc1)CN(Cc1ccccc1)CC(O)COc1ccccc1 (configuration not stated)	i	i	.	.	i
Cc1cccc(C(=O)Oc2ccc(/C=N/O)cc2)c1	i	i	i	i	7.66*
Cc1c(NC(=O)C(C)OC(=O)CCc2c[nH]c3ccccc23)c(=O)n(-c2ccccc2)n1C (configuration not stated)	i	i	i	i	i
CC[N+](CC)(CC)CCOc1ccc(/C=C/c2ccccc2)cc1	-5.1*	i	.	.	i
CC(=O)NC(CC(=O)OCC(=O)N1CCN(S(=O)(=O)c2ccc(Cl)cc2)CC1)c1ccccc1 (configuration not stated)	i	i	i	i	i
Cc1ccccc1CN1C(=O)CS/C1=N/N=C/c1ccco1	i	i	i	i	7.18*
COc1ccc(Nc2cc(Nc3cccc(OC)c3)ncn2)cc1	i	i	i	i	i
